Consider two compounds from ChEMBL document CHEMBL2029265, “2-(Pyrrolidin-1-yl)ethyl-3,4-dihydroisoquinolin-1(2H)-one derivatives as potent and selective histamine-3 receptor antagonists” (J Med Chem, 2012).

The structures appear in SMILES notation. pKi: −log10 of the molar value.

A short description of data set [1]: Volume of distribution in beagle dog at 2 mg/kg, iv administered as single bolus dose. Particulars: in vivo. It is filed as ADME, organism-based, Canis lupus familiaris. More on the design: dose 2 mg/kg, route intravenous. In outline:
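Male beagle dogs, single intravenous bolus 2 mg/kg. Plasma pharmacokinetics.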

Data set [2] has as its system Rattus norvegicus. Briefly: Toxicity in rat assessed as epithelial hyperplasia at 600 mg/kg/day administered for 14 days as repeat dose. Type of data set: organism-based. The following applies: in vivo, 336 h.
Data set [3] in a line: Cmax in Long Evans rat at 10 mg/kg, po administered as single dose. It is filed as ADME, organism-based. More on the design: dose 10 mg/kg, route oral. Particulars: in vivo. In outline:
(§1)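 Male Long Evans rats received one oral dose of 10 mg/kg, formulated in 2% Tween/0.5% methyl cellulose in water. Plasma pharmacokinetic parameters were derived from this single dose.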

Data set [4] can be described thus: Toxicity in rat. Particulars: in vivo. Type of data set: organism-based. In outline:
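14-day repeat-dose study in rats at 60, 200 and 600 mg/kg/day, with clinical observation and tissue findings; maximum tolerated dose derived from findings across dose groups.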

Data set [5] relates to Canis familiaris. Briefly: Toxicity in dog assessed as QTc prolongation at 20 mg/kg/day administered for 14 days as repeat dose. Type of data set: organism-based, Canis lupus familiaris. Particulars: in vivo, 336 h. In outline: (§2)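 Dogs dosed for 14 days in a repeat-dose toxicity study at 20, 60 and 120 mg/kg/day. Clinical signs and QTc monitored.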
In data set [6] the test system is Rattus norvegicus. Briefly: Reversal of time-induced cognitive deficit in po dosed rats by novel object recognition test. Type of data set: functional. Particulars: read-out: MED.
A short description of data set [7]: Tmax in Long Evans rat at 10 mg/kg, po administered as single dose. Particulars: in vivo. It is filed as ADME, organism-based. More on the design: dose 10 mg/kg, route oral. In outline: (§3)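 Male Long Evans rats, single oral dose 10 mg/kg in 2% Tween/0.5% methyl cellulose in water. Plasma pharmacokinetics.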
In data set [8] the test system is Canis familiaris. Briefly: Toxicity in dog assessed as arrhythmia at 20 mg/kg/day administered for 14 days as repeat dose. Type of data set: organism-based, Canis lupus familiaris. Particulars: in vivo, 336 h. In outline:
as §2

The nature of data set [9]: Elimination half life in Long Evans rat at 2 mg/kg, iv administered as single bolus dose. Type of data set: ADME, organism-based. Also noted: dose 2 mg/kg, route intravenous. The following applies: in vivo, read-out: beta t1/2 (converted). In outline: (§4)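 Male Long Evans rats were given a single intravenous bolus of 2 mg/kg in DMSO/80% PEG 200. Clearance, volume of distribution and elimination half-life were derived.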

Data set [10] is described as follows: Terminal half life in Long Evans rat at 10 mg/kg, po administered as single dose. Type of data set: ADME, organism-based. Also noted: dose 10 mg/kg, route oral. The following applies: in vivo, read-out: beta t1/2 (converted). In outline: as §3
Data set [11] can be described thus: Clearance in Long Evans rat at 2 mg/kg, iv administered as single bolus dose. It is filed as ADME, organism-based. Also noted: dose 2 mg/kg, route intravenous. Particulars: in vivo. In outline: as §4
Data set [12] is described as follows: Elimination half life in beagle dog at 2 mg/kg, iv administered as single bolus dose. Type of data set: ADME, organism-based, Canis lupus familiaris. Particulars: in vivo, read-out: beta t1/2 (converted). Also noted: dose 2 mg/kg, route intravenous. In outline:
(§5)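 Male beagle dogs received a single intravenous bolus dose of 2 mg/kg. Plasma clearance, volume of distribution and elimination half-life were determined.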

Data set [13] has as its system Rattus norvegicus. Briefly: Toxicity in rat assessed as respiratory distress at 600 mg/kg/day administered for 14 days as repeat dose. Type of data set: organism-based. The following applies: in vivo, 336 h.
The test system of data set [14] is Salmonella typhimurium. The data set can be described thus: Mutagenic activity in Salmonella typhimurium assessed as revertants by Ames test. It is filed as toxicity, organism-based. Particulars: salmonella enterica subsp. enterica serovar typhimurium. In outline:
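Screening Ames bacterial reverse mutation assay in Salmonella typhimurium, run at multiple dosages.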
On the technique in general: In the Ames test, an excess of revertant colonies over the control signals mutagenicity.

A short description of data set [15]: Volume of distribution in Long Evans rat at 2 mg/kg, iv administered as single bolus dose. It is filed as ADME, organism-based. More on the design: dose 2 mg/kg, route intravenous. The following applies: in vivo. In outline:
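Male Long Evans rats, single intravenous bolus 2 mg/kg, vehicle DMSO/80% PEG 200. Plasma pharmacokinetics.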

In data set [16] the test system is Mus musculus. Briefly: Reversal of MK-801-induced memory deficit in po dosed mice at measured after 24 hrs by social odor recognition test. The following applies: read-out: MED.
Data set [17] is described as follows: AUC (0 to infinity) in Long Evans rat at 10 mg/kg, po administered as single dose. It is filed as ADME, organism-based. Particulars: plasma. Also noted: dose 10 mg/kg, route oral, time infinity. In outline:
as §1

Data set [18] in a line: Clearance in beagle dog at 2 mg/kg, iv administered as single bolus dose. Type of data set: ADME, organism-based, Canis lupus familiaris. Also noted: dose 2 mg/kg, route intravenous. The following applies: in vivo. In outline: as §5
The nature of data set [19]: Toxicity in dog. Type of data set: organism-based, Canis lupus familiaris. Particulars: in vivo. In outline: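 14-day repeat-dose study in dogs at 20, 60 and 120 mg/kg/day, with clinical observation including cardiac rhythm and QTc; maximum tolerated dose derived from findings across dose groups.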
Data set [20] relates to Canis familiaris. The data set can be described thus: Toxicity in dog assessed as convulsions at >/= 60 mg/kg/day administered for 14 days as repeat dose. It is filed as organism-based, Canis lupus familiaris. Particulars: in vivo, 336 h. In outline: as §2
Data set [21] in a line: Oral bioavailability in Long Evans rat at 10 mg/kg administered as single dose. Type of data set: ADME, organism-based. The following applies: in vivo. In outline: as §1
A short description of data set [22]: Oral bioavailability in beagle dog at 10 mg/kg administered as single dose. Type of data set: ADME, organism-based, Canis lupus familiaris. The following applies: in vivo.
For data set [23], the target named is CYP3A4 (Homo sapiens, UniProt P08684). Briefly: Inhibition of CYP3A4 at 3 uM. It is filed as ADME.
The target of data set [24] is Histamine H3 receptor (Rattus norvegicus, UniProt Q9QYN8). Briefly: Displacement of [3H]-(R)-alpha-methylhistamine from rat H3 receptor expressed in HEK293T cells after 120 mins by scintillation counting. Type of data set: cell-based, HEK-293T. For orientation: Displacement assays read how much labelled ligand stays bound in the presence of the test substance.
Data set [25] has as its target Histamine H3 receptor (Homo sapiens, UniProt Q9Y5N1). Briefly: Displacement of [3H]-(R)-alpha-methylhistamine from human H3 receptor expressed in HEK293T cells after 120 mins by scintillation counting. It is filed as cell-based, HEK-293T.

Chain of Histamine H3 receptor (Rattus norvegicus, UniProt Q9QYN8) (Q9QYN8 whole entry): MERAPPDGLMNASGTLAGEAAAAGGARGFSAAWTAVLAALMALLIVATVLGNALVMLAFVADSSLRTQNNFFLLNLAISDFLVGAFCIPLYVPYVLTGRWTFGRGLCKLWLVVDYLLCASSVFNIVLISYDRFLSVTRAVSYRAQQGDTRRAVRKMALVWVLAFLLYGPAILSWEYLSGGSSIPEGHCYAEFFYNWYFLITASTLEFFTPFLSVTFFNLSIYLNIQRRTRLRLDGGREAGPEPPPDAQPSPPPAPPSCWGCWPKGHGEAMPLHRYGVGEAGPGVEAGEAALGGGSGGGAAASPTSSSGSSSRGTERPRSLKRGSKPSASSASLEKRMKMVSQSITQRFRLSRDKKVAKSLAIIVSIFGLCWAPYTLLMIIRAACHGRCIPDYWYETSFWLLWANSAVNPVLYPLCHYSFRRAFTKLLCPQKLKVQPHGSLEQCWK
Chain of CYP3A4 (P08684 whole entry): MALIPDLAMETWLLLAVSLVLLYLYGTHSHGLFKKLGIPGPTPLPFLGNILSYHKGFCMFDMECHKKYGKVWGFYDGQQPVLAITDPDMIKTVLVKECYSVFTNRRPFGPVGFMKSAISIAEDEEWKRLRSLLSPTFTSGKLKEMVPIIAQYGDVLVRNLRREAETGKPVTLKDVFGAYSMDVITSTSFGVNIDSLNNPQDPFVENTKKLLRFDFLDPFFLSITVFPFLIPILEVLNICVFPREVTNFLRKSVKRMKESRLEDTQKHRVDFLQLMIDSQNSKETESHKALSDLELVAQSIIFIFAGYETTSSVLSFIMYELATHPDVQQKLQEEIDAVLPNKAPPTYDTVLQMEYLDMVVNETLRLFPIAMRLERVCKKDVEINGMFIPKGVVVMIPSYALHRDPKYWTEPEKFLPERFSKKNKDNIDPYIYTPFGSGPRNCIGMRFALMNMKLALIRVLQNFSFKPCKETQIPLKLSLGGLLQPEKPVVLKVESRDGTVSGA
Chain of Histamine H3 receptor (Homo sapiens, UniProt Q9Y5N1) (Q9Y5N1 whole entry): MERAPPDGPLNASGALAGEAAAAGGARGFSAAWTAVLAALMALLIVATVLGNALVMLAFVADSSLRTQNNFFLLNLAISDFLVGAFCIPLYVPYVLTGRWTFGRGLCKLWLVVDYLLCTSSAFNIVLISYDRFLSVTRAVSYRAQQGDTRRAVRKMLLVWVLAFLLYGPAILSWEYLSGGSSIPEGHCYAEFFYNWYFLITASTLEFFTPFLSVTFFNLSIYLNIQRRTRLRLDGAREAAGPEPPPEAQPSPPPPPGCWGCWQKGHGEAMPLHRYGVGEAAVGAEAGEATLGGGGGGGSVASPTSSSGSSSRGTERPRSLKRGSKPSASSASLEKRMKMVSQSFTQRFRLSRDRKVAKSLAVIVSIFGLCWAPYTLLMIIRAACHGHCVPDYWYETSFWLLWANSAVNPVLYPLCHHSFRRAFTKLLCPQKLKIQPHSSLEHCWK

One may read the Vd as a proportionality between amount in the body and measured concentration, not a real space. A lower Vd goes with confinement near the circulation. For orientation: Cmax means the highest concentration seen after dosing. Usually Tmax stands for the time at which the peak concentration occurs. What is called clearance is a measure of how efficiently the substance is removed, as volume per time. The low end stands for a low capacity for elimination, the high end for a high capacity for elimination. In general, AUC(0-inf) refers to total exposure, with the tail of the curve extrapolated. A low value points to less exposure. A word on the bioavailability: it is the share of a dose that reaches the circulation, judged against a reference dose that is usually intravenous. A low value points to little systemic uptake. Consider `CN(C)C(=O)c1ccc(-c2ccc3c(c2)CCN(CCN2CCCC2)C3=O)cc1.Cl`, for which the Vd in data set [1] was determined as 3.1 L/kg; in [15] it was 2.1 L/kg. Also, the Activity entry is “Toxic” in data set [2]; “Toxic” in [5]; “Toxic” in data set [8]; “Toxic” in data set [13]; “Non-toxic” in data set [14]; “Toxic” in data set [20]. In data set [3], this compound yielded a Cmax of 989 ng/mL. The MTD came to 200 mg/kg/day in data set [4] and 20 mg/kg/day in [19]. The minimal effective dose in [6] and in data set [16] was 1 mg/kg throughout. For the same compound, the time of peak concentration (Tmax) in [7] amounted to 18 min. For the same compound, the half-life in data set [9] was 18 min; in [10], 48 min; in [12], 96 min. Further, the values for the clearance in data set [11] and in [18] were 87 mL/min/kg and 23 mL/min/kg, respectively. This compound also gave an AUC(0-inf) in [17] of 1650 ng·h/mL. In addition, the figures for the bioavailability in data set [21] and in data set [22] were 85% and 57%, respectively.

As a reminder, the inhibition is the percentage by which the read-out fell short of the control. A lower inhibition goes with a weak effect. What is called pKi is the negative decadic logarithm of the Ki, by convention in mol/L. A high value points to a low Ki. In [23], `O=C1c2ccc(-c3ccc(F)cc3)cc2CCN1CCN1CCCCCC1` came in with an inhibition at 3 µM of 47%. Further, the pKi is 7.33 in data set [24] and 8.24 in data set [25].
